Experimental data: ChEMBL document CHEMBL1158396 (2009)

Columns and labels:
K562 [1] = experiment: Antiproliferative activity against human K562 cells at 0.25 nM after 72 hrs by MTS assay; assay type: functional; conditions: K562, 72 h
HL-60 [2] = experiment: Antiproliferative activity against human HL60 cells at 0.25 nM after 72 hrs by MTS assay; assay type: functional; conditions: HL-60, 72 h
HL-60 [3] = experiment: Antiproliferative activity against human HL60 cells at 1 uM after 72 hrs by MTS assay; assay type: functional; conditions: HL-60, 72 h
How it was run: (§1)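 Cells kept in Glutamax RPMI with 10% fetal calf serum, penicillin and streptomycin, at 37 °C in 5% CO2. Plated at 500–800 cells/well and left 24 h before adding compound in DMSO (10^-6 or 10^-5 M final). Exposure was continuous for 72 h, then MTS read-out at 490 nm, in triplicate. Percent inhibition was taken from absorbance versus control wells after blank subtraction.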

[4] = molecular target: Dual specificity tyrosine-phosphorylation-regulated kinase 1A (Rattus norvegicus) (UniProt Q63470); experiment: Inhibition of rat GST-fused Dyrk1a expressed in Escherichia coli assessed as residual enzyme activity at 10 uM
K562 [5] = experiment: Antiproliferative activity against human K562 cells at 1 uM after 72 hrs by MTS assay; assay type: functional; conditions: K562, 72 h; how it was run: as §1
Sus scrofa [6] = organism: Sus scrofa; experiment: Inhibition of pig CK1 assessed as residual enzyme activity at 10 uM
HL-60 [7] = experiment: Antiproliferative activity against human HL60 cells at 10 uM after 72 hrs by MTS assay; assay type: functional; conditions: HL-60, 72 h; how it was run: as §1
K562 [8] = experiment: Antiproliferative activity against human K562 cells at 10 uM after 72 hrs by MTS assay; assay type: functional; conditions: K562, 72 h; how it was run: as §1
[9] = molecular target: Cyclin-dependent kinase 5/CDK5 activator 1 (Homo sapiens) (UniProt Q00535+Q15078); experiment: Inhibition of GST-CDK5/p25 expressed in Escherichia coli assessed as residual enzyme activity at 10 uM
Sus scrofa [10] = organism: Sus scrofa; experiment: Inhibition of pig GSK3 assessed as residual enzyme activity at 10 uM

Sequence of Cyclin-dependent kinase 5/CDK5 activator 1 (Homo sapiens) (Q00535 whole entry): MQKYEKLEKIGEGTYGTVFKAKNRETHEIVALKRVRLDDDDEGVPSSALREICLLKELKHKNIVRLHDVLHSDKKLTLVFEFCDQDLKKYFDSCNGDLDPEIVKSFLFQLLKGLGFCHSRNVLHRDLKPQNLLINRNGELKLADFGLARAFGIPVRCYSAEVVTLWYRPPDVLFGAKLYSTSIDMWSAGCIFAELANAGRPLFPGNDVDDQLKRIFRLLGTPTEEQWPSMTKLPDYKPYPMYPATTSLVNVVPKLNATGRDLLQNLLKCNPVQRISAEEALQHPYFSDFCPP
Sequence of Cyclin-dependent kinase 5/CDK5 activator 1 (Homo sapiens) (Q15078 99-307 partner limits assumed): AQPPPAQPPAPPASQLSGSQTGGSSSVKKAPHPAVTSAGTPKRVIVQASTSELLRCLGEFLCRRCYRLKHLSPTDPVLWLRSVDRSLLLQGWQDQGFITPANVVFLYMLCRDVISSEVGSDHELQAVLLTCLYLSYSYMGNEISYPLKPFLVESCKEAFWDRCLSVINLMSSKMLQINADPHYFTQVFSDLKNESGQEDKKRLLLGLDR

| SMILES | Activity [4] [%] | Activity (Sus scrofa [6]) [%] | Activity [9] [%] | Activity (Sus scrofa [10]) [%] | inhibition at 0.00025 µM (K562 [1]) [%] | inhibition at 0.00025 µM (HL-60 [2]) [%] | inhibition at 1 µM (HL-60 [3]) [%] | inhibition at 1 µM (K562 [5]) [%] | inhibition at 10 µM (HL-60 [7]) [%] | inhibition at 10 µM (K562 [8]) [%] |
| --- | --- | --- | --- | --- | --- | --- | --- | --- | --- | --- |
| CC(=O)O[C@@]12CO[C@@H]1C[C@H](O)[C@@]1(C)C(=O)[C@H](O)C3=C(C)[C@@H](OC(=O)[C@H](O)[C@@H](NC(=O)OC(C)(C)C)c4ccccc4)C[C@@](O)([C@@H](OC(=O)c4ccccc4)[C@H]21)C3(C)C [DOCETAXEL] |  |  |  |  | 32 | 46 |  |  |  |  |
| CC(=O)OC[C@H]1O[C@@H](N2C(=O)/C(=C3/C(=O)Nc4ccc(C#CCNC(=O)OCc5ccccc5)cc43)c3cc(Br)ccc32)[C@H](OC(C)=O)[C@@H](OC(C)=O)[C@@H]1OC(C)=O | > 65 | > 65 | > 65 | > 65 |  |  | 0 | 1 | 0 | 2 |
| CC(=O)OC[C@H]1O[C@@H](N2C(=O)/C(=C3/C(=O)Nc4ncc(C#CCNC(=O)OCc5ccccc5)cc43)c3ccccc32)[C@H](OC(C)=O)[C@@H](OC(C)=O)[C@@H]1OC(C)=O | > 65 | > 65 | > 65 | > 65 |  |  | 0 | 4 | 11 | 59 |
| CC(=O)OC[C@H]1O[C@@H](N2C(=O)/C(=C3/C(=O)Nc4ncc(I)cc43)c3cc(Br)ccc32)[C@H](OC(C)=O)[C@@H](OC(C)=O)[C@@H]1OC(C)=O |  |  |  |  |  |  | 0 | 0 | 0 | 3 |
| CC(=O)OC[C@H]1O[C@@H](N2C(=O)/C(=C3/C(=O)Nc4ccc(I)cc43)c3cc(Br)ccc32)[C@H](OC(C)=O)[C@@H](OC(C)=O)[C@@H]1OC(C)=O | > 65 | > 65 | > 65 | > 65 |  |  | 0 | 0 | 0 | 3 |
| CC(=O)OC[C@H]1O[C@@H](N2C(=O)/C(=C3/C(=O)Nc4ccc(C#CCNC(=O)OCc5ccccc5)cc43)c3ccccc32)[C@H](OC(C)=O)[C@@H](OC(C)=O)[C@@H]1OC(C)=O | > 65 | > 65 | > 65 | > 65 |  |  | 0 | 0 | 1 | 6 |
| CC(=O)OC[C@H]1O[C@@H](N2C(=O)/C(=C3/C(=O)Nc4ncc(C#CCCO)cc43)c3ccccc32)[C@H](OC(C)=O)[C@@H](OC(C)=O)[C@@H]1OC(C)=O |  |  |  |  |  |  | 0 | 5 | 0 | 10 |
| CC(=O)OC[C@H]1O[C@@H](N2C(=O)/C(=C3/C(=O)Nc4ncc(C#CCNC(=O)OCc5ccccc5)cc43)c3cc(Br)ccc32)[C@H](OC(C)=O)[C@@H](OC(C)=O)[C@@H]1OC(C)=O |  |  |  |  |  |  | 0 | 0 | 0 | 5 |

Further lines, with some results ahead:

| Activity [4] [%] | Activity (Sus scrofa [6]) [%] | Activity [9] [%] | Activity (Sus scrofa [10]) [%] | SMILES | inhibition at 0.00025 µM (K562 [1]) [%] | inhibition at 0.00025 µM (HL-60 [2]) [%] | inhibition at 1 µM (HL-60 [3]) [%] | inhibition at 1 µM (K562 [5]) [%] | inhibition at 10 µM (HL-60 [7]) [%] | inhibition at 10 µM (K562 [8]) [%] |
| --- | --- | --- | --- | --- | --- | --- | --- | --- | --- | --- |
| > 65 | > 65 | > 65 | > 65 | CC(=O)OC[C@H]1O[C@@H](N2C(=O)/C(=C3/C(=O)Nc4ncc(Br)cc43)c3cc(Br)ccc32)[C@H](OC(C)=O)[C@@H](OC(C)=O)[C@@H]1OC(C)=O |  |  | 0 | 3 | 0 | 4 |
| > 65 | > 65 | > 65 | > 65 | CC(=O)OC[C@H]1O[C@@H](N2C(=O)/C(=C3/C(=O)Nc4ncc(I)cc43)c3ccccc32)[C@H](OC(C)=O)[C@@H](OC(C)=O)[C@@H]1OC(C)=O |  |  | 0 | 0 | 1 | 47 |
| > 65 |  | > 65 |  | CC(=O)OC[C@H]1O[C@@H](N2C(=O)/C(=C3/C(=O)Nc4ccc(I)cc43)c3ccccc32)[C@H](OC(C)=O)[C@@H](OC(C)=O)[C@@H]1OC(C)=O |  |  |  |  |  |  |
| > 65 | > 65 | > 65 | > 65 | CC(=O)OC[C@H]1O[C@@H](N2C(=O)/C(=C3/C(=O)Nc4ccc(C#CCCO)cc43)c3ccccc32)[C@H](OC(C)=O)[C@@H](OC(C)=O)[C@@H]1OC(C)=O |  |  | 0 | 2 | 8 | 33 |
| > 65 |  | > 65 |  | CC(=O)OC[C@H]1O[C@@H](N2C(=O)/C(=C3/C(=O)Nc4ncc(Br)cc43)c3ccccc32)[C@H](OC(C)=O)[C@@H](OC(C)=O)[C@@H]1OC(C)=O |  |  |  |  |  |  |
